# Sampled rows, rich in hits. Any-hit rate of the full collection: about 2.8%.
# NPY2 pot ag: potentiates or activates human NPY-Y2 receptor; activation, % at 3.6 µM; P49146; AID 1359; 0.45% of 220,000 active; cells expressing NPY-Y2, potentiator/agonist read-out; in the data active = activation above about 27%;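 note: cells stimulated with NPY near EC25 plus isoproterenol at EC100; 0% = vehicle plus submaximal agonist and 100% = vehicle plus saturating agonist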
# Target sequence (P49146 whole entry, looked up): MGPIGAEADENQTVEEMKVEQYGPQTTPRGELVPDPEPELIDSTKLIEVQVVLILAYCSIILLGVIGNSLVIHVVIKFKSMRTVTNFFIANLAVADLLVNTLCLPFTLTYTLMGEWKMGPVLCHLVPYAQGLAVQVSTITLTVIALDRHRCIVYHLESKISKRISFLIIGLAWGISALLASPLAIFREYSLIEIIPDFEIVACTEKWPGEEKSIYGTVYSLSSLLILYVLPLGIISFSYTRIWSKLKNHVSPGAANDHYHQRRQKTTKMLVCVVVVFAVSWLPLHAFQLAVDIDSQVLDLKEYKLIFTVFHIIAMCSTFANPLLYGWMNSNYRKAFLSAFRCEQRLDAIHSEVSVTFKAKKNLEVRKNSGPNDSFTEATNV
# NPY1 pot ag: potentiates or activates human NPY-Y1 receptor. AID 1304. 0.37% of 220,000 active. NPY-Y1 expressing cells, potentiator/agonist activation. activation, % at 3.6 µM. P25929; in the data active = activation above about 33%, passing the limit was not always enough;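 note: cells stimulated with NPY at EC10 then isoproterenol at EC100; 0% = low agonist plus stimulus and 100% = saturating agonist plus stimulus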
# NPY Y2 blocker: antagonists of human neuropeptide Y receptor Y2. inhibition, % at 2.7 µM. NPY-Y2 expressing cells, antagonist mode. AID 793. 0.99% of 140,000 active; in the data active = inhibition above about 17%;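 note: 0% = vehicle with agonist challenge and 100% = reference antagonist with challenge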
# NPY-Y1 antag: NPY-Y1 (human) receptor antagonism. inhibition, % at 3.6 µM. P25929. HEK293-CNG Y1 cells, membrane potential fluorescence; NPY at EC95, then isoproterenol. 1% of 200,000 active;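 active = inhibition above the campaign mean inhibition of all tested compounds plus 3 SD, cut at about 20% in these data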;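 note: 0% = DMSO wells given NPY plus isoproterenol and 100% = isoproterenol alone without NPY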
#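 Material: HEK293 Y1/CNG channel cell line; also added: NPY (25 nM), isoproterenol (1 µM), Ro 20-1724 (25 µM); doses: one concentration, 3.6 µM, in 0.4% DMSO; schedule: compound incubation 1 h at room temperature, readout 45 min post-stimulation; technique: membrane potential fluorescence; measure: fluorescence ratio normalized to % inhibition between controls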
# PGE2 EP2 inh: inhibitors of human EP2 prostaglandin E2 receptor | P43116 | C6 glioma cells expressing human EP2, cAMP TR-FRET; cells stimulated with saturating PGE2 | 0.52% of 260,000 active | AID 1422 | inhibition, % at 25 µM;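 active = percent inhibition above 40 after rounding to a whole number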;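 note: rat C6 glioma host cells with rolipram phosphodiesterase inhibitor present; the protocol text gives 20 µM as final concentration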
# Target sequence (P43116 whole entry, looked up): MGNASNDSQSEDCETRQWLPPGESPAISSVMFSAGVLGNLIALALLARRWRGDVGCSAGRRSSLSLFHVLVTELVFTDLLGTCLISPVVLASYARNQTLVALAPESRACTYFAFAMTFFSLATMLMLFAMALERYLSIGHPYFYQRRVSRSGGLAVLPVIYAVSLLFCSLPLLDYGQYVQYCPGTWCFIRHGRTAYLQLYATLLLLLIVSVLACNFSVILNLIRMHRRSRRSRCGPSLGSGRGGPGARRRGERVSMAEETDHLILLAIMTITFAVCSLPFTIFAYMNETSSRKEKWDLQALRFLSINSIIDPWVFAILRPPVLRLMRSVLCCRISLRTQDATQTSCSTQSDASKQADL
# EP2 mod: modulates human prostaglandin E2 receptor EP2 signaling; P43116; 0.83% of 260,000 active; induction, % at 25 µM; AID 940; EP2-expressing cells, cAMP HTRF FRET, PGE2 co-stimulation;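 active = compounds whose cAMP rise, as percent of the full-agonist control response, exceeds 60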;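 note: rat C6 glioma line stably carrying human EP2 under a CMV promoter; the protocol text gives 20 µM as final concentration; 100% = response of wells given 1 µM PGE2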
# NPY-Y2 confirm: confirmation of human NPY-Y2 receptor potentiators or agonists; 20% of 450 active; shares compounds with NPY2 pot ag; activation, % at 3.6 µM; AID 1539; cell-based NPY-Y2 potentiator/agonist assay; in the data active = activation above about 33%
# NPY-Y1 potentiator: NPY-Y1 potentiation or agonism as NPY-Y2 counter-screen; Y1 HEK293-CNG cells, membrane potential fluorescence; AID 1651; activation, % at 3.6 µM; 20% of 450 active; shares compounds with NPY2 pot ag; in the data active = activation above about 45%;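 note: cells stimulated with submaximal NPY then isoproterenol with phosphodiesterase inhibitor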
# NPY-Y1 ag 2: counter-screen for NPY-Y2 potentiators: agonists of human NPY-Y1 | shares compounds with NPY2 pot ag | HEK293 Y1-CNGC, membrane potential fluorescence, agonism | activation, % at 3.6 µM | 37% of 450 active | AID 1702;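 active = activation above the mean of DMSO-only control wells plus 3 SD, cut at about 18% in these data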;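 note: cells stimulated with 1 µM isoproterenol plus the PDE inhibitor Ro 20-1724; 0% = isoproterenol with DMSO and no NPY and 100% = 40 nM NPY; Y1 agonists lower the membrane potential dye signal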
# CNGC inh: cyclic nucleotide gated channel inhibition as counter-screen | shares compounds with NPY2 pot ag | HEK293-CNG parental, isoproterenol cAMP, membrane potential fluorescence | inhibition, % at 3.6 µM | 32% of 450 active | AID 1703;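 active = inhibition above the control-well mean plus 3 SD of those wells, cut at about 22% in these data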;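 note: 0% = DMSO with isoproterenol and 100% = DMSO without isoproterenol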
# Y2 agonist ctr: counter-screen for NPY-Y2 potentiators: agonists of human NPY-Y2; shares compounds with NPY2 pot ag; HEK293 Y2/CNGC cells, membrane potential fluorescence, agonist mode; activation, % at 3.6 µM; 56% of 450 active; AID 1710;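 active = activation above the mean of solvent-only control wells plus 3 SD, cut at about 10% in these data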;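 note: cells stimulated by isoproterenol with no NPY added so direct agonism is tested; 0% = DMSO with isoproterenol alone and 100% = NPY at EC100 plus isoproterenol; agonism lowers probe fluorescence through less cAMP and CNG channel opening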
# * marks the source's active call; other numbers are inactive results; nt = no result given.
SMILES,NPY2 pot ag,NPY1 pot ag,NPY Y2 blocker,NPY-Y1 antag,PGE2 EP2 inh,EP2 mod,NPY-Y2 confirm,NPY-Y1 potentiator,NPY-Y1 ag 2,CNGC inh,Y2 agonist ctr
COc1ccc2c(c1)c(CC(=O)Nc1nnc(C3CC3)s1)c(C)n2C(=O)c1ccc(Cl)cc1,49*,49,nt,nt,5,33,12,10,21*,-4,12*
CCc1ccc2[nH]c(=O)c(C(c3nnnn3Cc3ccccc3)N(C)C3CCCCC3)cc2c1 (centres undefined),nt,nt,nt,nt,13,34,nt,nt,nt,nt,nt
Cc1ccc2nc(N(CCN(C)C)C(=O)/C=C/c3cccs3)sc2c1,52*,17,5,6,12,11,91*,107*,89*,86*,97*
CCOC(=O)C1=C(Cn2cnc3ccccc32)NC(=O)NC1c1cc(C)ccc1C (centres undefined),33*,11,8,1,8,3,20,23,20*,23*,23*
O=S1(=O)N=C(N/N=C/C=C/c2ccccc2)c2ccccc21,-2,-14,1,4,4,-20,nt,nt,nt,nt,nt
CCN(CC)CCN1C(=O)C(=O)/C(=C(\O)c2cccc(OC)c2)C1c1ccco1 (centres undefined),nt,nt,nt,nt,7,-21,nt,nt,nt,nt,nt
CC(=O)NC1(c2ccccc2F)CCN(Cc2cnn(-c3ccc(F)cc3)c2)CC1,nt,nt,nt,nt,28,-35,nt,nt,nt,nt,nt
CC(=O)Nc1ccc(S(=O)(=O)NCCSCc2c(Cl)cccc2Cl)cc1,36*,3,0,-3,5,-33,-1,-4,-11,-4,-3
C=CCNC(=O)C1CC(=O)N(c2ccc(OCc3ccccc3)cc2)C1 (centres undefined),nt,nt,nt,nt,12,14,nt,nt,nt,nt,nt
CC1(C)C(=O)OC(/C=C\c2ccccc2)C(C)(C)C1=O (centres undefined),33*,17,nt,-1,4,13,-7,-5,-18,-6,-11
Fc1ccc(Nc2ccnc(Nc3ccc(F)cc3)n2)cc1,32*,26,-3,-5,4,-58,21,28,15,24*,26*
COc1cccc(-c2nc(N3CCC(C)CC3)c3ccccc3n2)c1O,-5,2,2,0,19,56,nt,nt,nt,nt,nt
CCc1nn(CC(=O)NCCOC)c(=O)c2cc3oc(C)cc3n12,nt,nt,nt,nt,5,-34,nt,nt,nt,nt,nt
COc1ccccc1OCCNC(=O)/C=C/c1ccc([N+](=O)[O-])cc1,-10,-18,4,4,8,-66,nt,nt,nt,nt,nt
CC(C)C(c1nnnn1C1CCCCC1)N1CCc2ccccc21 (centres undefined),59*,2,8,9,17,13,-2,-2,10,-4,7
OC(COc1ccccc1)Cn1cnc2ccccc21 (centres undefined),nt,nt,nt,nt,7,-28,nt,nt,nt,nt,nt
O=C(N/N=C/c1ccccc1F)NC1CCCCC1,5,7,2,-4,3,54,nt,nt,nt,nt,nt
CCn1c(SCC(=O)Nc2nnc(C)s2)nnc1-c1cccc(C)c1,nt,nt,nt,nt,7,12,nt,nt,nt,nt,nt
COc1ccc(CN(Cc2ccc3ncccc3c2)CC2CCCO2)cc1OC (centres undefined),nt,nt,nt,nt,3,34,nt,nt,nt,nt,nt
COc1ccnc(Cn2nc3c(C)cc4cc(C)cc(C)c4n3c2=O)c1OC,nt,nt,nt,nt,nt,-6,nt,nt,nt,nt,nt
CC12C=CC3(O1)C(C(=O)N(CC1CCCO1)C3C(=O)NC1CCCCC1)C2C(=O)Nc1ccccc1 (centres undefined),nt,nt,nt,nt,23,-9,nt,nt,nt,nt,nt
S=C(Nc1ccc(Nc2ccccc2)cc1)Nc1ccccn1,33*,30,nt,-12,9,-52,19,3,10,4,14*
Cc1ccc(S(=O)(=O)Nc2ccc(NC(=O)c3c(F)c(F)c(F)c(F)c3F)cc2)cc1,35*,38,nt,-5,27,-75,23,35,26*,28*,24*
O=S(=O)(c1ccc(Cl)c(F)c1)N1CCC(O)(c2ccccn2)CC1,nt,nt,nt,nt,nt,-26,nt,nt,nt,nt,nt
N#Cc1c(-c2ccc(F)cc2)cc(-c2ccccc2)nc1SCC(=O)NCC(=O)O,71*,15,nt,nt,0,-17,-7,-2,-5,-11,2
SMILES,NPY2 pot ag,NPY1 pot ag,NPY Y2 blocker,NPY-Y1 antag,PGE2 EP2 inh,EP2 mod,NPY-Y2 confirm,NPY-Y1 potentiator,NPY-Y1 ag 2,CNGC inh,Y2 agonist ctr
Cc1nn(Cc2ccccc2Cl)c(C)c1C(=O)N1CCN(c2ccccc2)CC1,116*,7,6,12,10,1,1,-3,-3,-5,6
CC(C)Cn1cc(C(=O)N2CCOCC2)c2c3ccccc3n(C)c2c1=O,-7,-11,4,0,8,5,nt,nt,nt,nt,nt
O=[N+]([O-])c1cc([N+](=O)[O-])c2c(=Nc3ccccc3)n(-c3ccccc3)n(O)c2c1,46*,28,nt,-1,6,-23,47*,52*,47*,34*,65*
NC(=O)C1CCN(CC(=O)Nc2cccc(C(=O)Nc3cccc(C(F)(F)F)c3)c2)CC1,41*,33,-1,0,8,1,0,-2,-8,-2,-10
CCn1c(CSc2nc(C)cc(C)n2)nnc1SCC(=O)Nc1ccc(F)cc1,nt,nt,nt,nt,11,2,nt,nt,nt,nt,nt
OC1(c2ccc(OC(F)F)cc2)CSC(=Nc2cccnc2)N1Cc1ccco1 (centres undefined),35*,29,nt,-4,13,-1,13,22,9,9,13*
COc1ccc(-c2nnc3ccc(SCC(=O)Nc4nccs4)nn23)cc1OC,9,1,8,9,5,-8,nt,nt,nt,nt,nt
Cc1ccc(C(=O)Nc2nc3ccccc3n2CCN2CCCC2)cc1,44*,14,4,9,7,3,50*,50*,19*,39*,47*
Cc1cc2c(cc1C)NC(c1ccc(O)cc1)C1=C(CC(C)(C)CC1=O)N2 (centres undefined),nt,nt,nt,nt,11,13,nt,nt,nt,nt,nt
CCc1cccc(NC(=O)c2cc(OC)c(OC)c(OC)c2)c1,61*,-10,nt,3,7,-48,-7,-8,-20,-2,-1
